Laboratory results published in ChEMBL document CHEMBL1140549, “Rational design of N-alkyl derivatives of 2-amino-2-deoxy-d-glucitol-6P as antifungal agents” (Bioorg Med Chem Lett, 2007).
In brackets after ≈: the same amount, converted by molar mass. Activity calls are given as the source filed them. The rule behind the calls is not given here.

Tests used:
Candida tropicalis = assay: Antifungal activity against Candida tropicalis by serial dilution microplate method; format: functional
Saccharomyces cerevisiae [1] = assay: Antimicrobial activity against Saccharomyces cerevisiae ADCDR1 by serial dilution microplate method; format: functional
Summary of the method: (§1)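 Saccharomyces cerevisiae AD lacks the seven genes for the main drug-exporting membrane proteins. ADCDR1 is AD transformed with a plasmid carrying the gene for Candida albicans Cdr1p drug exporter. MIC was read by serial dilution in microplates.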

Saccharomyces cerevisiae [2] = assay: Antimicrobial activity against Saccharomyces cerevisiae AD by serial dilution microplate method; format: functional; summary of the method: as §1
Nakaseomyces glabratus = assay: Antifungal activity against Candida glabrata by serial dilution microplate method; format: functional
[3] = Inhibition of Candida albicans glucosamine-6P synthase by Elson-Morgan method
Summary of the method: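 Enzyme was Candida albicans GlcN-6P synthase purified to near homogeneity. Reactions ran in 25 mM phosphate buffer, pH 6.9, with 1 mM EDTA and 1 mM DTT, D-Fru-6P (0.5–7.5 mM) and L-glutamine (0.625–10 mM), plus inhibitor. Product was measured by a modified Elson–Morgan method. IC50 and Ki are means of three experiments, with SD.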

[4] = target: Glucose-6-phosphate isomerase (Saccharomyces cerevisiae S288c) (UniProt P12709); assay: Inhibition of yeast phosphoglucose isomerase upto 20 mM
Candida albicans [5] = assay: Drug uptake in Candida albicans assessed as uptake rate per mg dry weight; format: ADME, organism-based; conditions: in vivo
Candida albicans [6] = assay: Antifungal activity against Candida albicans by serial dilution microplate method; format: functional

Chain of Glucose-6-phosphate isomerase (Saccharomyces cerevisiae S288c) (P12709 whole entry): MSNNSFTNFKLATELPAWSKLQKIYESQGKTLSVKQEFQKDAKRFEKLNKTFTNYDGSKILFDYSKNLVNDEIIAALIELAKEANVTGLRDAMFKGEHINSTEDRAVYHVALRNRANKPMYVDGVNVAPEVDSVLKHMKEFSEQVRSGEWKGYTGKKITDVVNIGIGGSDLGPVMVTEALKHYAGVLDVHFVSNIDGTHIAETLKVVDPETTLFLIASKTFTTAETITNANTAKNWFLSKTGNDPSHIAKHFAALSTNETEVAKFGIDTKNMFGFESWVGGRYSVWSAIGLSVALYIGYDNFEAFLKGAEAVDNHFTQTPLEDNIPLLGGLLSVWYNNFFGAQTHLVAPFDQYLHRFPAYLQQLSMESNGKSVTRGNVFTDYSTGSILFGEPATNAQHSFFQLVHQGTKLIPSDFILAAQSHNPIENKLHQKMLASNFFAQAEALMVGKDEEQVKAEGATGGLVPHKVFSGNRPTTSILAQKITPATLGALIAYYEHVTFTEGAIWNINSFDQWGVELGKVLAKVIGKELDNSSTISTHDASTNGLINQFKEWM

Structure (SMILES) | MIC (Candida tropicalis) [µg/mL] | MIC (Saccharomyces cerevisiae [1]) [µg/mL] | MIC (Saccharomyces cerevisiae [2]) [µg/mL] | MIC (Nakaseomyces glabratus) [µg/mL] | IC50 [3] [µM] | Ki [3] [µM] | Activity [4] | Drug uptake (Candida albicans [5]) [nmol/mg/min] | MIC (Candida albicans [6]) [µg/mL]
CCCCCCN[C@@H](CO)[C@@H](O)[C@H](O)[C@H](O)COP(=O)(O)O | 310 (≈ 898 µM) | 310 (≈ 898 µM) | 310 (≈ 898 µM) | 625 (≈ 1810 µM) | 290 | 49 | inactive | 4.8 | 625 (≈ 1810 µM)
CCCCN(CCCC)[C@@H](CO)[C@@H](O)[C@H](O)[C@H](O)COP(=O)(O)O | 2500 (≈ 6700 µM) | 1250 (≈ 3350 µM) | 1250 (≈ 3350 µM) | 1250 (≈ 3350 µM) | 82 | 12 | inactive | 5 | 312 (≈ 836 µM)
CCN[C@@H](CO)[C@@H](O)[C@H](O)[C@H](O)COP(=O)(O)O | 2500 (≈ 8640 µM) | 2500 (≈ 8640 µM) | 2500 (≈ 8640 µM) | 2500 (≈ 8640 µM) | 180 | 26 | inactive | 2.9 | 1250 (≈ 4320 µM)
N[C@@H](CO)[C@@H](O)[C@H](O)[C@H](O)COP(=O)(O)O | 10000 (≈ 38300 µM) | 5000 (≈ 19100 µM) | 5000 (≈ 19100 µM) | 10000 (≈ 38300 µM) | 230 | 35 | inactive | 1.1 | 5000 (≈ 19100 µM)
CCCN(CCC)[C@@H](CO)[C@@H](O)[C@H](O)[C@H](O)COP(=O)(O)O | 625 (≈ 1810 µM) | 160 (≈ 463 µM) | 80 (≈ 232 µM) | 625 (≈ 1810 µM) | 52 | 10 | inactive | 4.7 | 160 (≈ 463 µM)
CCN(CC)[C@@H](CO)[C@@H](O)[C@H](O)[C@H](O)COP(=O)(O)O | 625 (≈ 1970 µM) | 310 (≈ 977 µM) | 310 (≈ 977 µM) | 625 (≈ 1970 µM) | 40 | 8 | inactive | 3.9 | 310 (≈ 977 µM)
CCCCN[C@@H](CO)[C@@H](O)[C@H](O)[C@H](O)COP(=O)(O)O | 1250 (≈ 3940 µM) | 1250 (≈ 3940 µM) | 1250 (≈ 3940 µM) | 1250 (≈ 3940 µM) | 115 | 20 | inactive | 3.4 | 625 (≈ 1970 µM)
OC(Cn1cncn1)(Cn1cncn1)c1ccc(F)cc1F [FLUCONAZOLE] | 16 (≈ 52.2 µM) | 32 (≈ 104 µM) | 4 (≈ 13.1 µM) | 16 (≈ 52.2 µM) | – | – | – | – | 8 (≈ 26.1 µM)
